The species entered for test [1] is Rattus norvegicus. As to the kind of experiment: Maximum rate constant for 7-ethoxycoumarin deethylation in rat liver microsomes 3-methylcholanthrene at concentration of 100 nM. The conditions noted are these: Microsome. (In general: Liver microsomes are vesicles of endoplasmic reticulum, rich in cytochrome P450 enzymes.)
The species entered for test [2] is Rattus norvegicus. Put plainly: Maximum rate constant for 7-ethoxycoumarin deethylation in rat liver microsomes exposed to beta-naphthoflavone at concentration of 1500 uM. The conditions noted are these: Microsome. The method, boiled down:
(§1)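 Liver microsomes from male Sprague-Dawley rats given 3MC or βNF ip (50 mg/kg/day, corn oil, 3 days), harvested day 4. NADPH-regenerating system in 0.1 M Tris-HCl pH 7.4. Substrate 2.5-300 μM final. Inhibitor added from methanol stock. Reaction started with 0.375-0.56 mg microsomal protein, run 4 min at 37 °C, stopped with TCA. 7-Hydroxycoumarin fluorescence read at pH 10.3. At least four assays per substrate concentration. KM and Vmax by direct linear method, with distribution-free 95% confidence limits.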

The species named for test [3] is Rattus norvegicus. As to the kind of experiment: Michaelis-Menten constant for 7-ethoxycoumarin deethylation in rat liver microsomes exposed to 3-methylcholanthrene at concentration of 50 nM. The conditions noted are these: Microsome.
Test [4] in a line: Compound was evaluated for inhibition constant, in liver microsomes from 3-methylcholanthrene-exposed rats. Further details: species or system Rattus norvegicus, Microsome.
For test [5], the species on record is Rattus norvegicus. Put plainly: Maximum rate constant for 7-ethoxycoumarin deethylation in rat liver microsomes 3-methylcholanthrene at concentration of 200 nM. The conditions noted are these: Microsome.
Test [6] is filed under the species Rattus norvegicus. As to the kind of experiment: Michaelis-Menten constant for 7-ethoxycoumarin deethylation in rat liver microsomes exposed to beta-naphthoflavone at 500 uM. The conditions noted are these: Microsome. The method, boiled down: (§2)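 Liver microsomes from young male Sprague-Dawley rats (75-125 g) given the inducer ip in corn oil at 50 mg/kg on 3 successive days, microsomes isolated on day 4. 7-Ethoxycoumarin (2.5 to 300 μM final) in 0.1 M Tris-HCl pH 7.4 with NADPH-regenerating system. Reaction started with microsomal protein (0.375-0.56 mg), run 4 min at 37 °C, stopped with TCA. 7-Hydroxycoumarin read fluorometrically at pH 10.3. Inhibitor added from methanol stock, ≥4 assays per condition. KM/Vmax obtained by the Eisenthal–Cornish-Bowden direct linear method with 95% distribution-free confidence limits.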

The species named for test [7] is Rattus norvegicus. As to the kind of experiment: Michaelis-Menten constant for 7-ethoxycoumarin deethylation in rat liver microsomes exposed to beta-naphthoflavone at 1500 nM. The conditions noted are these: Microsome.
Test [8] is filed under the species Rattus norvegicus. Put plainly: Michaelis-Menten constant for 7-ethoxycoumarin deethylation in rat liver microsomes exposed to 3-methylcholanthrene at concentration of 100 uM. The following applies: Microsome. Summed up:
as §1

The nature of test [9]: Compound was evaluated for inhibition constant, in liver microsomes from beta-naphthoflavone-exposed rats. Further details: species or system Rattus norvegicus, Microsome.
Test [10] is filed under the species Rattus norvegicus. As to the kind of experiment: Michaelis-Menten constant for 7-ethoxycoumarin deethylation in rat liver microsomes exposed to 3-methylcholanthrene at concentration of 200 uM. The conditions noted are these: Microsome. Summed up: as §1
The species named for test [11] is Rattus norvegicus. As to the kind of experiment: Compound was evaluated for alpha -rate constant, in liver microsomes from beta-naphthoflavone-exposed rats. The following applies: Microsome. The method, boiled down: (§3)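 Rats (male Sprague-Dawley, 75-125 g) dosed ip with 3MC or βNF, 50 mg/kg in corn oil, on 3 successive days; liver microsomes isolated day 4. 7-Ethoxycoumarin deethylation (2.5-300 μM substrate) measured with inhibitor present; KM and Vmax by Eisenthal–Cornish-Bowden direct linear method. Ki from x-intercept of least-squares KM/Vmax vs [I]; αKi from x-intercept of 1/Vmax vs [I].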

Test [12] is filed under the species Rattus norvegicus. As to the kind of experiment: Maximum rate constant for 7-ethoxycoumarin deethylation in rat liver microsomes 3-methylcholanthrene at concentration of 50 nM. The conditions noted are these: Microsome.
The species named for test [13] is Rattus norvegicus. As to the kind of experiment: Maximum rate constant for 7-ethoxycoumarin deethylation in rat liver microsomes exposed to beta-naphthoflavone at concentration of 1000 uM. The following applies: Microsome. Summed up: as §1
For test [14], the species on record is Rattus norvegicus. As to the kind of experiment: Compound was evaluated for alpha -rate constant, in liver microsomes from 3-methylcholanthrene-exposed rats. The following applies: Microsome. The method, boiled down:
as §3

For test [15], the species on record is Rattus norvegicus. Put plainly: Michaelis-Menten constant for 7-ethoxycoumarin deethylation in rat liver microsomes exposed to beta-naphthoflavone at 1000 nM. The conditions noted are these: Microsome.
The species named for test [16] is Rattus norvegicus. As to the kind of experiment: Maximum rate constant for 7-ethoxycoumarin deethylation in rat liver microsomes exposed to beta-naphthoflavone at 500 uM. The conditions noted are these: Microsome. The method, boiled down: as §1
The species entered for test [17] is Rattus norvegicus. As to the kind of experiment: Maximum rate constant for 7-ethoxycoumarin deethylation in rat liver microsomes exposed to beta-naphthoflavone at 2.5 uM. The conditions noted are these: Microsome. The method, boiled down:
as §1

For test [18], the species on record is Rattus norvegicus. Put plainly: Michaelis-Menten constant for 7-ethoxycoumarin deethylation in rat liver microsomes exposed to beta-naphthoflavone at 1 uM. The following applies: Microsome. Summed up: as §1
Test [19] is filed under the species Rattus norvegicus. As to the kind of experiment: Michaelis-Menten constant for 7-ethoxycoumarin deethylation in rat liver microsomes exposed to beta-naphthoflavone at 5 uM. The following applies: Microsome. Summed up:
as §1

For test [20], the species on record is Rattus norvegicus. As to the kind of experiment: Maximum rate constant for 7-ethoxycoumarin deethylation in rat liver microsomes exposed to beta-naphthoflavone at 5 uM. The conditions noted are these: Microsome. Summed up:
as §1

Test [21] is filed under the species Rattus norvegicus. As to the kind of experiment: Michaelis-Menten constant for 7-ethoxycoumarin deethylation in rat liver microsomes exposed to beta-naphthoflavone at 2.5 uM. The following applies: Microsome. The method, boiled down: as §1
The species named for test [22] is Rattus norvegicus. As to the kind of experiment: Maximum rate constant for 7-ethoxycoumarin deethylation in rat liver microsomes exposed to beta-naphthoflavone at 1 uM. The conditions noted are these: Microsome. The method, boiled down:
as §1

For test [23], the species on record is Rattus norvegicus. Put plainly: Michaelis-Menten constant for 7-ethoxycoumarin deethylation in rat liver microsomes exposed to 3-methylcholanthrene at a concentration of 5 uM. The conditions noted are these: Microsome. The method, boiled down:
as §1

The species entered for test [24] is Rattus norvegicus. Put plainly: Michaelis-Menten constant for 7-ethoxycoumarin deethylation in rat liver microsomes exposed to beta-naphthoflavone at 50 uM. The following applies: Microsome. Summed up: as §2
For test [25], the species on record is Rattus norvegicus. Put plainly: Maximum rate constant for 7-ethoxycoumarin deethylation in rat liver microsomes exposed to beta-naphthoflavone at 200 uM. The following applies: Microsome. The method, boiled down:
as §1

Test [26] is filed under the species Rattus norvegicus. Put plainly: Compound was evaluated for alpha inhibition constant, in liver microsomes from beta-naphthoflavone-exposed rats. The following applies: Microsome. The method, boiled down:
as §3

For test [27], the species on record is Rattus norvegicus. As to the kind of experiment: Michaelis-Menten constant for 7-ethoxycoumarin deethylation in rat liver microsomes exposed to beta-naphthoflavone at 200 uM. The conditions noted are these: Microsome. Summed up:
as §1

The species named for test [28] is Rattus norvegicus. Put plainly: Michaelis-Menten constant for 7-ethoxycoumarin deethylation in rat liver microsomes 3-methylcholanthrene at a concentration of 5 uM. The following applies: Microsome. Summed up: as §1
For test [29], the species on record is Rattus norvegicus. Put plainly: Maximum rate constant for 7-ethoxycoumarin deethylation in rat liver microsomes exposed to beta-naphthoflavone at 100 uM. The following applies: Microsome. Summed up:
as §1

For test [30], the species on record is Rattus norvegicus. Put plainly: Compound was evaluated for alpha inhibition constant, in liver microsomes from 3-methylcholanthrene-exposed rats. The following applies: Microsome. Summed up:
as §3

Test [31] is filed under the species Rattus norvegicus. As to the kind of experiment: Maximum rate constant for 7-ethoxycoumarin deethylation in rat liver microsomes exposed to 3-methylcholanthrene at 5 uM. The conditions noted are these: Microsome. Summed up:
as §1

The species named for test [32] is Rattus norvegicus. Put plainly: Michaelis-Menten constant for 7-ethoxycoumarin deethylation in rat liver microsomes exposed to 3-methylcholanthrene at concentration of 10 uM. The following applies: Microsome. The method, boiled down:
as §1

The species named for test [33] is Rattus norvegicus. Put plainly: Michaelis-Menten constant for 7-ethoxycoumarin deethylation in rat liver microsomes exposed to beta-naphthoflavone at 100 uM. The conditions noted are these: Microsome. The method, boiled down: as §1
For test [34], the species on record is Rattus norvegicus. As to the kind of experiment: Maximum rate constant for 7-ethoxycoumarin deethylation in rat liver microsomes exposed to 3-methylcholanthrene at 50 uM. The conditions noted are these: Microsome. The method, boiled down: as §1
For test [35], the species on record is Rattus norvegicus. Put plainly: Michaelis-Menten constant for 7-ethoxycoumarin deethylation in rat liver microsomes exposed to beta-naphthoflavone at 10 uM […]. The conditions noted are these: Microsome. Summed up:
as §1

For test [36], the species on record is Rattus norvegicus. As to the kind of experiment: Michaelis-Menten constant for 7-ethoxycoumarin deethylation in rat liver microsomes exposed to beta-naphthoflavone at 150 uM. The following applies: Microsome. The method, boiled down: as §1
The species named for test [37] is Rattus norvegicus. As to the kind of experiment: Maximum rate constant for 7-ethoxycoumarin deethylation in rat liver microsomes exposed to beta-naphthoflavone at 50 uM. The following applies: Microsome. The method, boiled down: as §1
For test [38], the species on record is Rattus norvegicus. As to the kind of experiment: Maximum rate constant for 7-ethoxycoumarin deethylation in rat liver microsomes exposed to beta-naphthoflavone at 150 uM. The following applies: Microsome. The method, boiled down:
as §1

Consider `O=c1cc(-c2ccccc2)oc2cc3ccccc3cc12`, for which the Vmax (pM min-1 mg-1) is 114 in the test listed under Rattus norvegicus [1]; 1210 in the test listed under Rattus norvegicus [2]; 88 in the test filed under Rattus norvegicus [5]; 150 in the test listed under Rattus norvegicus [12]; 1240 in the test listed under Rattus norvegicus [13]; 1300 in the test listed under Rattus norvegicus [16]. Moreover, the Km (in general, the substrate concentration at which the rate is half of its maximum) in the test listed under Rattus norvegicus [3] is 19.2 µM; in the test filed under Rattus norvegicus [6], 36.9 µM; in the test listed under Rattus norvegicus [7], 93.1 µM; in the test listed under Rattus norvegicus [8], 16.7 µM; in the test filed under Rattus norvegicus [10], 31.5 µM; in the test listed under Rattus norvegicus [15], 66.3 µM. In addition, the Ki – broadly, the dissociation constant of the complex between target and ligand, obtained from inhibition or displacement – in [4] was 0.049 µM; in test [9], 0.24 µM. For the same compound, the Alpha Ki in the test listed under Rattus norvegicus [11] is 11 µM; in the test listed under Rattus norvegicus [14] it was 210 nM.

Turning to `CC(C)c1ccccc1-n1ccnc1`, the Vmax (pM min-1 mg-1) stood at 346 in the test filed under Rattus norvegicus [17], 227 in the test listed under Rattus norvegicus [20] and 734 in the test filed under Rattus norvegicus [22]. The values for the Km in the test filed under Rattus norvegicus [18], in the test listed under Rattus norvegicus [19] and in the test listed under Rattus norvegicus [21] were 22.1 µM, 41.7 µM and 35.8 µM, respectively. The compound also had a Ki in test [9] of 0.3 µM. In the test filed under Rattus norvegicus [11], this compound displayed an Alpha Ki of 1.4 µM.

On to `CC(C)c1ccccc1-n1cccc1`, for which the Michaelis constant (Km) in the test listed under Rattus norvegicus [23] was 17.9 µM; in the test listed under Rattus norvegicus [24] it was 44.1 µM; in the test filed under Rattus norvegicus [27], 91.3 µM; in the test listed under Rattus norvegicus [28] it was 10.2 µM; in the test filed under Rattus norvegicus [32], 29.7 µM; in the test filed under Rattus norvegicus [33], 52.2 µM. Also, the Vmax (pM min-1 mg-1) in the test filed under Rattus norvegicus [25] was found to be 493; in the test filed under Rattus norvegicus [29] it was 652; in the test listed under Rattus norvegicus [31], 141; in the test filed under Rattus norvegicus [34], 94. Also, the Alpha Ki in the test listed under Rattus norvegicus [26] was found to be 270 µM; in the test filed under Rattus norvegicus [30], 60 µM. Besides, the Ki stood at 11 µM in [4] and 19 µM in test [9].

`c1ccc(-n2cccc2)cc1`: the values for the Km in the test filed under Rattus norvegicus [24], in the test filed under Rattus norvegicus [35] and in the test filed under Rattus norvegicus [36] were 28.4 µM, 41.2 µM and 64.3 µM, respectively. In addition, the results for the Vmax (pM min-1 mg-1) in the test listed under Rattus norvegicus [29], in the test listed under Rattus norvegicus [37] and in the test listed under Rattus norvegicus [38] were 760, 819 and 669, respectively. Also, the Ki in test [9] was determined as 27 µM. This compound yielded an Alpha Ki in the test listed under Rattus norvegicus [11] of 430 µM.
